Assay results reported in ChEMBL document CHEMBL3813640, “Design and synthesis of potent and selective pyridazin-4(1H)-one-based PDE10A inhibitors interacting with Tyr683 in the PDE10A selectivity pocket” (Bioorg Med Chem, 2016).

Target: cAMP and cAMP-inhibited cGMP 3',5'-cyclic phosphodiesterase 10A (Homo sapiens, UniProt Q9Y233)
Experiment: Inhibition of human full length PDE10A2 expressed in African green monkey COS7 cells using [3H]cGMP as substrate preincubated for 30 mins followed by substrate addition measured after 60 mins by scintillation proximity assay
Assay type: cell-based, COS-7
Outline: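 Full-length human PDE10A2 from transfected COS-7 cells, held at -70 °C. [³H]cGMP added, 60 min at rt, stopped with yttrium SPA beads containing ZnSO₄. Counted after ≥120 min settling. Inhibition set against DMSO (0%) and 10 µM papaverine (100%) wells. Duplicate or triplicate.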

Sequence of cAMP and cAMP-inhibited cGMP 3',5'-cyclic phosphodiesterase 10A (Q9Y233 whole entry): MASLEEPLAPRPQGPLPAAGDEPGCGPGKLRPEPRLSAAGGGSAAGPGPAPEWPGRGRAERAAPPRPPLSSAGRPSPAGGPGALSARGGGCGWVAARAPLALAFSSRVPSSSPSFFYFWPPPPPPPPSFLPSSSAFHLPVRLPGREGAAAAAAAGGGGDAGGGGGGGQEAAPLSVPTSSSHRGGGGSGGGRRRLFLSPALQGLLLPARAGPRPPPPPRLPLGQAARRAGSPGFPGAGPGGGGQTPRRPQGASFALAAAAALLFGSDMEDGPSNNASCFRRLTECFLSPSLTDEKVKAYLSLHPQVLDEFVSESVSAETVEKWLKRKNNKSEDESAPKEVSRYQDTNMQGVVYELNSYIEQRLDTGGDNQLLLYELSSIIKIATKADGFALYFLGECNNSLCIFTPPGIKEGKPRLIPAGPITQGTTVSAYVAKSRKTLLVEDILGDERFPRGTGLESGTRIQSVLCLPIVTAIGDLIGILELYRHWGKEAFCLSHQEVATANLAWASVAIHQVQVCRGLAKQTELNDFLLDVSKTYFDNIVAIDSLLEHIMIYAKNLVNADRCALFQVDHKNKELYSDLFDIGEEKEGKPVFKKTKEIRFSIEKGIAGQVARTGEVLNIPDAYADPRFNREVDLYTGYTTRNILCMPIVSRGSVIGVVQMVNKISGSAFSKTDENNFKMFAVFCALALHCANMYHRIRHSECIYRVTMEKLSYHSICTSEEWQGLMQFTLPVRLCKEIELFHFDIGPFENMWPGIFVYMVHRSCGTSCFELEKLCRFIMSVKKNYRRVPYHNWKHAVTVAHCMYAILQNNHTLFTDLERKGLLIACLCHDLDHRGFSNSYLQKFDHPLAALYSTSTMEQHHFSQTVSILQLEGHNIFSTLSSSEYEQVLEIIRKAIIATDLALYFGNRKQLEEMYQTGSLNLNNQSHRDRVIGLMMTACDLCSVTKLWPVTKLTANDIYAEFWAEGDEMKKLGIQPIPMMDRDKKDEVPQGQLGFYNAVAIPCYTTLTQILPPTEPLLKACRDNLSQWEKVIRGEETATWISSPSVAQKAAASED

Structure (SMILES)	IC50 [nM]
Cn1c(CCCOc2cn(CC3CC3)nc(-c3ccnn3-c3ccccc3)c2=O)nc2ccccc21	0.81
COc1cn(CC2CC2)nc(-c2ccnn2-c2ccccc2)c1=O	170
Cn1c(COc2cn(CC3CC3)nc(-c3ccnn3-c3ccccc3)c2=O)nc2ccccc21	2800
Cn1c(OCCOc2cn(CC3CC3)nc(-c3ccnn3-c3ccccc3)c2=O)nc2ccccc21	4.1
Cn1c(CCCCOc2cn(CC3CC3)nc(-c3ccnn3-c3ccccc3)c2=O)nc2ccccc21	760
COc1cn(-c2ccccc2)nc(-c2ccnn2C)c1=O	2400
COc1cn(CC(F)(F)F)nc(-c2ccnn2-c2ccccc2)c1=O	550

Next, values leading:

IC50 [nM]	Structure (SMILES)
25	Cn1c(CCOc2cn(CC3CC3)nc(-c3ccnn3-c3ccccc3)c2=O)nc2ccccc21
1000	COc1cn(C)nc(-c2ccnn2-c2ccccc2)c1=O
130	COc1cn(C2CC2)nc(-c2ccnn2-c2ccccc2)c1=O
0.76	O=c1c(OCCN2CCn3c2nc2ccccc23)cn(CC2CC2)nc1-c1ccnn1-c1ccccc1
